Experimental data: paper PMC12486192 (Clinical Pharmacology in Drug Development, 2025)
Like-named read-outs stand apart in the source and are kept apart here. Blank lines part the entries; values can stand above or below the molecule they belong to.

Tests used:
[1] = cited from earlier work
[2] = type: in vivo, human; settings: Part 1: single oral 400 mg [14C]-imlunestrant solution
Outline: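 Healthy women received a single oral 400 mg radiolabelled test compound solution (100 µCi). Urine was collected −12–0, 0–6, 6–12 and 12–24 h, then in 24-h intervals. Feces were pooled 0–24 h, then in 24-h intervals. Collection continued until ≥90% of dose was recovered and ≤1%/day for 2 consecutive days, or Day 22. Vomitus was collected within 4 h. Radioactivity was counted by LSC and reported as % and cumulative % of dose.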

[3] = type: in vivo; settings: female, human, plasma, po, 400 mg
[4] = Metabolite profiling and identification in plasma and feces; type: in vivo, human; settings: Part 1: oral 400 mg [14C]-imlunestrant solution
Outline: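 Part 1 plasma was sampled predose and 0.5–264 h after the oral radiolabelled dose. It was extracted twice with acetonitrile (3 volumes), dried, and reconstituted in 10 mM ammonium formate pH 9.0:methanol (80:20). Separation was on a C18 column with 10 mM ammonium formate pH 9.0 / methanol, gradient 20% to 90% B. Fecal metabolites were identified if ≥1% of dose across time points.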

[5] = type: in vivo, human
Safety and tolerability = type: in vivo, human
Outline: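 AEs and SAEs were monitored to Day 59 (Part 1) or Day 46 (Part 2), with a follow-up call ~7 days after discharge. Part 2 gave two 200-mg oral tablets, then 4 h later a 45 µg (~1 µCi) radiolabelled IV infusion over 15 min. TEAEs were summarised by treatment, MedDRA v24.0 system organ class and preferred term. Severity (mild/moderate/severe) was graded by the investigator.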

[6] = target: cytochrome P450 (CYP) 3A4 (Homo sapiens, UniProt P08684); assay: In vitro enzyme substrate studies, CYP3A4; type: in vitro ADME
Chain of cytochrome P450 (CYP) 3A4 (P08684 whole entry): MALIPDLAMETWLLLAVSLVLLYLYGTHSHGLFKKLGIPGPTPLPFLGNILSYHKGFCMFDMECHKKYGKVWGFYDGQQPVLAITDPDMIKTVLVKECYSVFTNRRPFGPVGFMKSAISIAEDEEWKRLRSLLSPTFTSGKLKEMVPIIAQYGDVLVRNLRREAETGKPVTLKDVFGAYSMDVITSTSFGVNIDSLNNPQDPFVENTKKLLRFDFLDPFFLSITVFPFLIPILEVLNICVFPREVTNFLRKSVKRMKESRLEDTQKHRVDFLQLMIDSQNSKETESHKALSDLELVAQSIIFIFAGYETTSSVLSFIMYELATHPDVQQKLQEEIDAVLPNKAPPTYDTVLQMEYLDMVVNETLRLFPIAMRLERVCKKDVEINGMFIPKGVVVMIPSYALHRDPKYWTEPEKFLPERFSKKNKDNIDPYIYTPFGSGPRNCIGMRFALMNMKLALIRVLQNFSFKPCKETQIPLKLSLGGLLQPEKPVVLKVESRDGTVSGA

[7] = test system: uridine 5′ diphospho‐glucuronosyltransferases (UGTs; including UGT1A1, UGT1A8, UGT1A3, UGT1A9, and UGT1A10); assay: In vitro enzyme substrate studies, UGTs; type: in vitro ADME
[8] = Estimated first-pass metabolism in gut and liver; type: in vivo, human
[9] = Biliary excretion in bile-cannulated rats; type: in vivo; settings: data not shown
[10] = oral 200‐1200 mg once daily, patients, EMBER; cited from earlier work
P‐glycoprotein = settings: in vitro; cited from earlier work
[11] = similar to Biopharmaceutics Classification System Class 2 compounds; cited from earlier work
[12] = Part 2: 45 µg [14C]-imlunestrant (1 µCi) IV infusion
[13] = female, human, plasma, intravenous, 45 µg
[14] = female, human, plasma, iv, 45 µg
[15] = female, human, plasma, po, 400 mg
[16] = Part 1: 400 mg [14C]-imlunestrant oral (N=8)

Structure (SMILES): C[C@]12CC[C@@H]3c4ccc(O)cc4C[C@@H](CCCCCCCCC[S+]([O-])CCCC(F)(F)C(F)(F)F)[C@H]3[C@@H]1CC[C@@H]2O (stereo partly drawn) [fulvestrant]
- Solubility [1]: poorly soluble

- Radioactivity recovered in the feces in the first 192 hours [2]: Over 90%
- Total radioactivity excreted via the feces ([2]; mean of 5 participants): 97.3%
- Cmax [3]: 117 ng/mL
- half-life [3]: 33.7 h
- Detectable in plasma up to [4]: up to 264 hours
- Time to Cmax of [14C]‐imlunestrant after start of intravenous infusion [5, 12]: ≤ 15 min
- Time to Cmax of total radioactivity after start of intravenous infusion [5, 12]: ≤ 15 min
- AUC [5, 13]: 1.92 ng·h/mL
- Cmax [5, 13]: 0.585 ng/mL
- Tmax [5, 13]: 0.25 h
- half-life [5, 13]: 32.5 h
- Vd [5, 14]: 1020 L
- clearance [5, 14]: 397 mL/min
- Cmax [5, 15]: 38.7 ng/mL
- Tmax [5, 15]: 4.37 h
- half-life [5, 15]: 32.1 h
- Substrate of CYP3A4 [6]: substrate
- Substrate of UGTs [7]: substrate
- Fraction passing through the portal vein extracted by first‐pass metabolism in the liver [8]: Approximately 30%
- Fraction of oral dose appearing as a glucuronide metabolite in bile [9]: substantial fraction
Structure (SMILES): Oc1ccc2c3c(cnc2c1)-c1ccc(C(F)(F)F)cc1O[C@@H]3c1ccc(OCCN2CC(CF)C2)cc1 [Imlunestrant]
- All TEAEs: % of participants with TEAEs (Safety and tolerability; [16]): 100%
- All TEAEs: number of participants with TEAEs (Safety and tolerability; [16]): 8
- All TEAEs: number of TEAEs (Safety and tolerability; Part 2: 400 mg imlunestrant oral tablets + 45 µg [14C]-imlunestrant IV (N=8)): 5
- Tolerability (Safety and tolerability; single 400 mg oral solution or tablet/intravenous dose, fasted, healthy women): well tolerated
- Dose dependence of Cmax and AUC0‐∞ [10]: dose‐proportional increase
- Geometric mean t1/2 [10]: 25 to 30 h
- Median tmax [10]: approximately 4 hours
- Substrate of the efflux transporter P‐glycoprotein (P‐glycoprotein): in vitro substrate
- Permeability [11]: moderate to high
